Results of several laboratories.
Target: DNA-dependent protein kinase catalytic subunit (PRKDC, Homo sapiens, UniProt P78527)

COc1cc2ncnc(Nc3ccc(Oc4ccccc4)c(C)c3C)c2cc1OC  inhibition (enzyme activity; inhibitor; 1 µM): 9%
Cc1cc(NC(=O)c2cccc3cc(-c4cccc5[nH]nc(N)c45)ccc23)ccc1F  activity vs control (enzyme activity; inhibitor; 0.1 µM): 99%
Cc1ccc(NC(=O)c2ccc(C)c(C(F)(F)F)c2)cc1C#Cc1nn(C2CCC(O)CC2)c2ncnc(N)c12 (stereo not drawn)  remaining signal (cell-free assay; 10 µM): 94%
CS(=O)(=O)Nc1cccc(-c2csc(NC(=O)CSc3nc4nccnc4c(=O)n3CCc3ccccc3)n2)c1  inhibition (enzyme activity; inhibitor; 10 µM): 12%
CNc1cc(Oc2cc(C(=O)Nc3cc(N4CCN(C)CC4)cc(C(F)(F)F)c3)ccc2C)ncn1  inhibition (target engagement in cells; inhibitor; chemoproteomics; Huh-7; 1 µM): -44.8%
O=C(CSc1nc2nccnc2c(=O)n1CCc1ccccc1)Nc1nccs1  inhibition (enzyme activity; inhibitor; 10 µM): 23%
Cc1cnc(NC2CCOCC2)nc1-n1cnc(C(=O)NC(CN)c2cc(F)cc(Cl)c2)c1 (stereo not drawn)  remaining activity (enzyme activity; inhibitor; radiometric; 1 µM): 119%
CC(C)(C)c1nc2c(s1)c1nc(N)ncc1c1ccc(NS(=O)(=O)c3c(F)cccc3F)c(F)c12  remaining activity (enzyme activity; inhibitor; radiometric; 1 µM): 94%
COc1cc2ncnc(Nc3ccc(Oc4ccccc4)cc3C)c2cc1OC  inhibition (enzyme activity; inhibitor; 1 µM): 9%
CC(C)(C)c1nc(-c2cccc(NS(=O)(=O)c3c(F)cccc3F)c2F)c(-c2ccnc(N)n2)s1  remaining activity (enzyme activity; inhibitor; radiometric; 1 µM): 92%
C=CC(=O)Nc1cc(Nc2nccc(Nc3cc(Cl)c(F)cc3C(C)(C)O)n2)c(OC)cc1N1CC[C@@H](N(C)C)C1  inhibition (enzyme activity; inhibitor; 1 µM): -1%
Cc1ccc(C(=O)NCc2ccsc2)cc1C#Cc1cn(C(C)C)c2ncnc(N)c12  activity vs control (enzyme activity; inhibitor; 1 µM): 95%
